This is one part of a sample in which hits are shown more often than they occur.
MMP13 inh = blocks human MMP13 activity | P45452 | MMP-13 fTHP FRET cleavage, Mca fluorescence | inhibition, % at 4 µM | 65,000 compounds, 0.07% hits | AID 570;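 active = inhibition above the mean of compound-free control plate wells plus 3 SD, cut at about 14% in these data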
Jurkat tox 60K = cytotoxic compounds reducing Jurkat cell viability | Jurkat E6.1 viability, ATP luminescence, 48 h | inhibition, % at 4 µM | 56,000 compounds, 1.2% hits;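 active = inhibition above the mean inhibition of all tested compounds plus 3 SD, cut at about 28% in these data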
TNAP act mid DEA = human TNAP activation, intermediate phosphate acceptor | 64,000 tested, under 10 active | activation factor at 20 µM | purified TNAP, CDP-star luminescence, 100 mM DEA, 30 min; hits give high values; scale: 0 levamisole-inhibited, 1 vehicle-only enzyme;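 active = activation factor of at least 2 at 20 µM, relative to controls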
Target sequence (P05186 whole entry, looked up): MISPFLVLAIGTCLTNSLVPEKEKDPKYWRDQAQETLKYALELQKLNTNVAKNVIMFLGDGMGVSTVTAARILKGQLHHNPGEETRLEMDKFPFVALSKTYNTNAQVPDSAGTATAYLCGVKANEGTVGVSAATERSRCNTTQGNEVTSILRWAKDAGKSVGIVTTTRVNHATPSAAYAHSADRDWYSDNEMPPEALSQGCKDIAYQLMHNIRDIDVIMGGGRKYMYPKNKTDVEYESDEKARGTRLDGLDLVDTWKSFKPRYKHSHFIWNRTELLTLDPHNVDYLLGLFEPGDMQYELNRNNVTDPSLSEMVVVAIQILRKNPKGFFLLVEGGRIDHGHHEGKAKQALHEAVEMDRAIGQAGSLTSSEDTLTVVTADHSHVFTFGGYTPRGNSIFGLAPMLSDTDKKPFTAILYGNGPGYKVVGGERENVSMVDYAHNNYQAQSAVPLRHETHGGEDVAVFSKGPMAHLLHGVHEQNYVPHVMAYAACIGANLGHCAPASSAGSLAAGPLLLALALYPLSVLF
Calb biofilm kill = kills Candida albicans biofilms. C. albicans biofilm + clotrimazole, Alamar Blue. inhibition, % at 6 µM. 85,000 compounds, 0.14% hits. AID 834;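 active = inhibition above 20%; inactive = inhibition below 20%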;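 also: preformed 24 hr biofilms exposed to compound for 48 hr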
HEK293 NFkB inh = inhibitors of the PMA/ionomycin-induced NF-kB reporter in HEK293 cells; 62,000 compounds, 0.21% hits; HEK-293 NF-kB luciferase reporter, luminescence; inhibition, % at 3 µM;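 active = inhibition above the mean of all tested compounds plus 3 SD, cut at about 40% in these data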
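System: NF-kB luciferase reporter HEK-293 cells | Replication: Single test | Control set: DMSO vs reference inhibitor | Evaluation: % inhibition | Schedule: 1 h pretreatment, 16 h stimulation, 37 °C | Probe or stimulus: PMA with ionomycin | Compound dosing: One dose, 3 µM | Detection: Luciferase luminescence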
Of the large screens only hits and unclear results are named; the others gave an inactive call.

COc1ccccc1S(=O)Cc1ccc(C(=O)NCCc2ccc(Cl)cc2)o1 (centres undefined)	none
CCCCCCOc1ccc(/C(N)=N/O)cc1	Jurkat tox 60K 97.3
CCOC(=O)N1CCN(C(=O)CSc2nc3c(cnn3-c3ccc(Cl)cc3)c(=O)[nH]2)CC1	Calb biofilm kill 20.2
COc1ccc(CCNc2ncnc3c2oc2ccccc23)cc1OC	Jurkat tox 60K 83.8
Cc1cc(Cl)c(S(=O)(=O)NCc2ccncc2)cc1OCC(N)=O	none
O=C1c2ccccc2NC(c2ccc(F)cc2)N1Cc1ccco1 (centres undefined)	none
CCN(CC)c1cc(C)c2cc(NC(=O)c3ccc(Br)o3)ccc2n1	none (no result: MMP13 inh, Jurkat tox 60K, TNAP act mid DEA, HEK293 NFkB inh)
CCCn1c(CN(Cc2ccccc2)Cc2ccccc2)nc2c1c(=O)n(C)c(=O)n2C	Calb biofilm kill 24.7
COC(=O)Cc1cc(=O)n(-c2nc3ccccc3[nH]2)[nH]1	MMP13 inh 57.4 (no result: Calb biofilm kill)
CCCCn1c(CN2CCN(c3ccccc3)CC2)nc2c1c(=O)n(C)c(=O)n2C	Jurkat tox 60K 37.9
CCOC(=O)C(Oc1ccc(=O)n(-c2ccccc2)n1)C(C)=O (centres undefined)	none
CCCCNc1cc(C)nc(NCc2ccccc2)n1	Jurkat tox 60K 34.2
Cc1cccc(C)c1N1CCN(c2ccc3nnc(C(F)(F)F)n3n2)CC1	none (no result: MMP13 inh, Jurkat tox 60K, TNAP act mid DEA, HEK293 NFkB inh)
O=C1c2ccccc2NC(c2ccccc2)N1Cc1ccco1 (centres undefined)	Calb biofilm kill 36.8
CCCOc1ccccc1C1CC(=O)NC(C)=C1C(=O)OCC(C)C (centres undefined)	none
CC(NC(=O)Cc1cccs1)C(c1cccs1)N1CCOCC1 (centres undefined)	none (no result: TNAP act mid DEA)
CCOC(=O)NC1(Nc2ccc(Cl)cn2)Oc2ccccc2O1	Jurkat tox 60K 33.0
COC(=O)Cc1[nH]n(-c2nc3ccccc3s2)c(=O)c1C(C)=O	none (no result: MMP13 inh, Jurkat tox 60K, TNAP act mid DEA, HEK293 NFkB inh)
CCOc1ccccc1C1CC(=O)NC2=C1C(=O)CCC2 (centres undefined)	Jurkat tox 60K 64.5
COc1cc(OC)cc(-c2cc3nc(C)c(CCC(=O)O)c(C)n3n2)c1	HEK293 NFkB inh 63.3 (no result: Calb biofilm kill)
Cc1sc(NC(=O)c2ccco2)nc1-c1ccc2c(c1)CC(C)N2C(=O)C1CC1 (centres undefined)	Jurkat tox 60K 63.5
CCCCOc1ccccc1C1CC(=O)NC2=C1C(=O)CCC2 (centres undefined)	Jurkat tox 60K 74.2
Cc1cc(C)nc(N(C#N)Cc2cccc3ccccc23)n1	none (no result: MMP13 inh, Jurkat tox 60K, TNAP act mid DEA, HEK293 NFkB inh)
Cc1cccc(N2CCN(C(=O)CCn3c(=S)[nH]c4cc5c(cc4c3=O)OCO5)CC2C)c1 (centres undefined)	none (no result: Jurkat tox 60K)
Cn1ncc(N=Cc2ccccc2)c1C(=O)Nc1cccc(Cl)c1	none (no result: MMP13 inh, Jurkat tox 60K, TNAP act mid DEA, HEK293 NFkB inh)
CCOc1ccc(C2CC(=O)NC3=C2C(=O)CCC3)cc1 (centres undefined)	none
CCCOc1ccccc1C1CC(=O)NC2=C1C(=O)CCC2 (centres undefined)	Jurkat tox 60K 95.2
CCOn1c(=O)c(C)[n+]([O-])c2ccccc21	none (no result: MMP13 inh, Jurkat tox 60K, TNAP act mid DEA, HEK293 NFkB inh)
CC(=O)C(C(C)=O)c1c(Cl)c(O)c(O)c2c(C(=O)c3ccccc3)coc12	Jurkat tox 60K 49.3
CC1Cc2nc(SCC(=O)Nc3ccc4c(c3)OCO4)n(-c3ccc(F)cc3)c(=O)c2S1 (centres undefined)	none (no result: Calb biofilm kill)
NC(=O)c1sc2nccc(Nc3ccccc3)c2c1N	HEK293 NFkB inh 45.2
COc1cc(OC)cc(-c2cc3nc(C)c(CCC(=O)NC(C)CCc4ccco4)c(C)n3n2)c1 (centres undefined)	none (no result: Calb biofilm kill)
O=S(=O)(NCc1ccncc1)c1ccc(Br)s1	Jurkat tox 60K 93.6, HEK293 NFkB inh 42.2
CCOc1ccc(C2NC(=O)NC(C)=C2C(=O)OC)cc1C (centres undefined)	none (no result: MMP13 inh, Jurkat tox 60K, TNAP act mid DEA, HEK293 NFkB inh)
O=C(CN1CCC(c2nc3ccccc3s2)CC1)NCc1cccs1	Jurkat tox 60K 27.8
CCCCn1c(CN(C)Cc2ccccc2)nc2c1c(=O)n(C)c(=O)n2C	Jurkat tox 60K 35.9
CCCn1c(CN(C)Cc2ccccc2)nc2c1c(=O)n(C)c(=O)n2C	none (no result: Jurkat tox 60K, TNAP act mid DEA)
Cn1c(O)c(C=Nc2ccc(Cc3ccncc3)cc2)c(=O)n(C)c1=O	none (no result: Jurkat tox 60K, HEK293 NFkB inh)
O=c1oc2ccccc2cc1NCc1ccccc1O	Jurkat tox 60K 41.3, Calb biofilm kill 22.3
COc1cc(C)c(Cl)cc1S(=O)(=O)NCc1ccncc1	Jurkat tox 60K 66.7
O=C(CCCc1nc(-c2ccc(Cl)cc2)no1)Nc1cccnc1	Jurkat tox 60K 42.2
CCOc1ccccc1N1CC(O)=C(c2nc3ccccc3s2)C1=N	Jurkat tox 60K 78.2
O=C(Cn1nnc(-c2ccccc2F)n1)Nc1ccc2c(c1)OCO2	MMP13 inh 15.9

Compound activity deposited in PubChem by several laboratories.
